Active and inactive are the calls of the source. The calls are words filed in the database; no cut-off is given here.
Experiments:
[1] = tested on: CREB-binding protein/Histone acetyltransferase p300/Cellular tumor antigen p53 (Homo sapiens), P04637+Q09472+Q92793 [Y220C]; assay: AceTAC activity at FLAG-tagged p53Y220C mutant (unknown origin) expressed in human NCI-H1299 cells expressing p300/CBP assessed as stabilization of protein by measuring increase in aggregation temperature at 100 uM incubated for 1 hr at 32 to 50 degC by CETSA analysis; assay type: cell-based
In short: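 For CETSA, NCI-H1299 (p53Y220C) stable cells were treated with DMSO or 100 μM compound for 1 h, then heated at 32 to 50 °C. Soluble p53 was detected by Western blot. Representative of at least two independent experiments.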

[2] = tested on: NCI-H1299; assay: Inhibition of colony formation in human NCI-H1299 cells expressing p53Y220C mutant at 1 uM incubated for 14 days by crystal violet staining based analysis; assay type: functional, cell-based; details: time 14.0 day
In short: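 Clonogenic assay in NCI-H1299 (p53Y220C) cells exposed to DMSO or 1, 3 or 10 μM for 14 days. Colonies were fixed and stained with crystal violet. Images are representative of two independent experiments.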

[3] = tested on: CREB-binding protein/Histone acetyltransferase p300/Cellular tumor antigen p53 (Homo sapiens), P04637+Q09472+Q92793 [Y220C]; assay: (§1) AceTAC activity at FLAG-tagged p53Y220C mutant (unknown origin) expressed in human NCI-H1299 cells expressing p300/CBP assessed as increase in p53 acetylation at lysine 382 residue incubated for 24 hrs by western blot analysis; assay type: cell-based
In short: (§2)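 NCI-H1299 (p53Y220C) cells were treated at 0.1–10 μM (0.1, 0.3, 1, 3 or 10 μM) for 24 h. Lysates were Western blotted for p53 and p53K382ac, with vinculin as loading control. p53K382ac was normalised to total p53Y220C and quantified from two or three independent experiments.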

[4] = target: CREB-binding protein/Histone acetyltransferase p300/Cellular tumor antigen p53 (Homo sapiens, UniProt P04637+Q09472+Q92793, Y220C); assay: as §1; assay type: cell-based; in short: as §2
[5] = tested on: CREB-binding protein/Histone acetyltransferase p300/Cellular tumor antigen p53 (Homo sapiens), P04637+Q09472+Q92793 [Y220C]; assay: Induction of interaction between FLAG-tagged p53Y220C mutant (unknown origin) and p300/CBP expressed in human NCI-H1299 cells at 10 uM pretreated for 2 hrs with p53Y220C mutant binder, PK9328 followed by incubation with compound for 18 hrs by co-immunoprecipitation analysis; assay type: cell-based
In short: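 NCI-H1299 (p53Y220C) cells were pretreated for 2 h with a 10 μM p53Y220C binder or a 10 μM p300 binder, then given compound at 3 μM for 18 h. p53-FLAG pull-down was followed by Western blot analysis.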

[6] = tested on: CREB-binding protein/Histone acetyltransferase p300/Cellular tumor antigen p53 (Homo sapiens), P04637+Q09472+Q92793 [Y220C]; assay: as §1, with “at 10 uM pretreated” for “incubated”, “2 hrs with p53Y220C mutant binder, PK9328 followed by incubation with compound for 18” for “24”; assay type: cell-based
[7] = tested on: CREB-binding protein/Histone acetyltransferase p300/Cellular tumor antigen p53 (Homo sapiens), P04637+Q09472+Q92793 [Y220C]; assay: AceTAC activity at FLAG-tagged p53Y220C mutant (unknown origin) expressed in human NCI-H1299 cells expressing p300/CBP assessed as increase in p53 acetylation at lysine 382 residue at 10 uM pretreated for 2 hrs with p300/CBP bromodomain binder, 4-(2-(5-(3,5-dimethylisoxazol-4-yl)-2-(3-fluoro-4-methoxyphenethyl)-1H-benzo[d]imidazol-1-yl)ethyl)morpholine followed by incubation with compound for 18 hrs by western blot analysis; assay type: cell-based
[8] = tested on: NCI-H1299; assay: Antiproliferative activity against p53-null human NCI-H1299 cells assessed as reduction in cell viability at 0.47 to 15 uM incubated for 3 days by WST-8 assay; assay type: functional, cell-based; details: dose 0.47-15 µM, time 3.0 day
In short: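 p53-null NCI-H1299 cells were exposed to compound across the concentration series for 72 h before the viability read-out. Data are mean ± SD from three independent experiments.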

[9] = tested on: CREB-binding protein/Histone acetyltransferase p300/Cellular tumor antigen p53 (Homo sapiens), P04637+Q09472+Q92793 [Y220C]; assay: AceTAC activity at FLAG-tagged p53Y220C mutant (unknown origin) expressed in human NCI-H1299 cells expressing p300/CBP assessed as BAX mRNA expression at 3 uM incubated for 24 hrs by RT-PCR analysis; assay type: cell-based
In short: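 NCI-H1299 p53Y220C cells were treated with DMSO or compound at 3 μM for 24 h. mRNA of p53-target genes was measured by RT-qPCR, normalised to GAPDH and expressed relative to DMSO control. Values are mean ± SD of three independent experiments.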

[10] = tested on: PNT2; assay: Cytotoxicity against human PNT2 cells assessed as inhibition of cell growth incubated for 72 hrs by WST-8 assay; assay type: toxicity, cell-based; details: pnt2, 72 h
In short: (§3)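 U2OS (WT p53) or normal prostate PNT2 cells were treated for 72 h at the indicated concentrations. Viability is mean ± SD of technical triplicates from two biological experiments.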

[11] = Cytotoxicity against human PNT2 cells assessed as inhibition of cell growth at 10 uM incubated for 72 hrs by WST-8 assay; assay type: toxicity, cell-based; in short: as §3
[12] = tested on: CREB-binding protein/Histone acetyltransferase p300/Cellular tumor antigen p53 (Homo sapiens), P04637+Q09472+Q92793 [Y220C]; assay: AceTAC activity at FLAG-tagged p53Y220C mutant (unknown origin) expressed in human NCI-H1299 cells expressing p300/CBP assessed as increase in p53 acetylation at lysine 382 residue at 3 uM incubated for 24 hrs by western blot analysis; assay type: cell-based; in short: as §2

Question: For `CCn1c2ccc(CNCCOCCOCCOCCC(=O)NCCOc3ccc(CCc4nc5cc(-c6c(C)noc6C)ccc5n4CCN4CCOCC4)cc3F)cc2c2ccc(-c3cc(C)cs3)cc21`, which ΔTm [1] is on record?
Answer: 4.3 °C

Question: What about the inhibition [2] of the same compound?
Answer: Active

Question: What about the Activity [3] of the same compound?
Answer: Dose-Dependent Effect

Question: What about the EC50 [4] of the same compound?
Answer: 1520 nM

Question: And the Activity [5]?
Answer: inactive

Question: What about the Activity [6] of the same compound?
Answer: inactive

Question: What about the Activity [7] of the same compound?
Answer: inactive

Question: What about the Activity [8] of the same compound?
Answer: inactive

Question: What about the Activity [9] of the same compound?
Answer: inactive

Question: What about the GI50 [10] of the same compound?
Answer: > 10000 nM

Question: What about the inhibition at 72 h, 10 µM [11] of the same compound?
Answer: ~30%

Question: And the Activity [12]?
Answer: Active

— ChEMBL document CHEMBL5614410, “Design, Synthesis, and Evaluation of p53Y220C Acetylation Targeting Chimeras (AceTACs)” (J Med Chem, 2024)
